Test results taken from ChEMBL document CHEMBL1833952, “Inhibition of COX-1 activity and COX-2 expression by 3-(4'-geranyloxy-3'-methoxyphenyl)-2-trans propenoic acid and its semi-synthetic derivatives” (Bioorg Med Chem Lett, 2011).
pIC50: −log10 of the molar value. Active and inactive are the calls of the source. No cut-off for these calls is given here.

What was measured:
[1] = Antiinflammatory activity in human monocytes assessed as inhibition of LPS-induced COX2 expression assessed per ug of protein at 100 uM after 20 hrs using rabbit polyclonal antibody IgG by SDS-PAGE analysis (reference value: 1.53 +/- 0.3 ng/ug); assay type: functional, Monocyte
Procedure, shortened: (§1)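 Isolated human monocytes (3 × 10⁶ cells/ml) treated 20 h with test agent or vehicle in the presence of LPS; unstimulated cells as control. Cells lysed; equal protein loads run on SDS-polyacrylamide gel and immunoblotted with rabbit polyclonal antibody to a human COX-2-specific sequence (band ~72 kDa); beta-actin as loading control. Three experiments; dose-response series used for IC50.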

[2] = target: T1, Prostaglandin G/H synthase 2 (Ovis aries) (UniProt P79208); experiment: Inhibition of ovine COX2 using TMPD as substrate at 300 uM preincubated for 15 mins
T1 sequence (whole entry): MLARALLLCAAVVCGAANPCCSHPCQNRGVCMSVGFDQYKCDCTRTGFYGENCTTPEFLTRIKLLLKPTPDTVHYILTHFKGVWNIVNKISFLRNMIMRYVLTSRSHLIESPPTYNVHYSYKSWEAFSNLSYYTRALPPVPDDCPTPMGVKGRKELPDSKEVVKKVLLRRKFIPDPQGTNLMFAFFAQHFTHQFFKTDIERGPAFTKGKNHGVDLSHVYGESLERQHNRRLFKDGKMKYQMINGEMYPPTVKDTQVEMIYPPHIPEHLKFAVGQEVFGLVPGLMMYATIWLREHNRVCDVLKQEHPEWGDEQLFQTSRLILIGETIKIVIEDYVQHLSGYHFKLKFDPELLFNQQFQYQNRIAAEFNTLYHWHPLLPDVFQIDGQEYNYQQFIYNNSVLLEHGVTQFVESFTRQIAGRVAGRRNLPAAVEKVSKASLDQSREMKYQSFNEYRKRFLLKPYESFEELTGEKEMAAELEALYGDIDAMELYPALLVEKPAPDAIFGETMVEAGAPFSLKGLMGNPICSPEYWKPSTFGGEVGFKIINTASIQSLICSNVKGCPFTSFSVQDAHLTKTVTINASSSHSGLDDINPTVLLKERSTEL

[3] = target: T2, Prostaglandin G/H synthase 1 (Ovis aries) (UniProt P05979); experiment: (§2) Inhibition of ovine COX1 using TMPD as substrate preincubated for 15 mins
T2 sequence (whole entry): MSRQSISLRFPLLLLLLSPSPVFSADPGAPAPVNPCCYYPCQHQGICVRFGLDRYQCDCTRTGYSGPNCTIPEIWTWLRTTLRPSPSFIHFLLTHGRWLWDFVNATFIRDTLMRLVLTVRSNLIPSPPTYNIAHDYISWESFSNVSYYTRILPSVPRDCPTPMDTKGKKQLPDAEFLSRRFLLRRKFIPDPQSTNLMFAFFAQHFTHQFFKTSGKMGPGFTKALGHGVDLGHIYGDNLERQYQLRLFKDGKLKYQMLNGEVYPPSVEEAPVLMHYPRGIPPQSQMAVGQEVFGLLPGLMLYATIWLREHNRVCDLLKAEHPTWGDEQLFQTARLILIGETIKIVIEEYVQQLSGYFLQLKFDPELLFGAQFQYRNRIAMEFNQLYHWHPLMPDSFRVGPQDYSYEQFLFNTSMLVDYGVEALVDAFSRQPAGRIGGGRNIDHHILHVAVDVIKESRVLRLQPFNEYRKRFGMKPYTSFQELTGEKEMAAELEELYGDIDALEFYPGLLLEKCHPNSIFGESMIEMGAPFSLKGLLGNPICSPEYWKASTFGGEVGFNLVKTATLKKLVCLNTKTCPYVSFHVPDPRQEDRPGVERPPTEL

HL-60 = experiment: Inhibition of superoxide radicals production in human HL60 cells; assay type: functional
Raji = experiment: Inhibition of TPA-induced EBV-early antigen activation in human Raji cells; assay type: cell-based; settings: human gammaherpesvirus 4, dose or concentration not given here
[4] = target: T3, Prostaglandin G/H synthase 2 (Homo sapiens) (UniProt P35354); experiment: Inhibition of COX2 promoter activity in human DLD1 cells at 100 uM; assay type: cell-based; settings: DLD-1
T3 sequence (whole entry): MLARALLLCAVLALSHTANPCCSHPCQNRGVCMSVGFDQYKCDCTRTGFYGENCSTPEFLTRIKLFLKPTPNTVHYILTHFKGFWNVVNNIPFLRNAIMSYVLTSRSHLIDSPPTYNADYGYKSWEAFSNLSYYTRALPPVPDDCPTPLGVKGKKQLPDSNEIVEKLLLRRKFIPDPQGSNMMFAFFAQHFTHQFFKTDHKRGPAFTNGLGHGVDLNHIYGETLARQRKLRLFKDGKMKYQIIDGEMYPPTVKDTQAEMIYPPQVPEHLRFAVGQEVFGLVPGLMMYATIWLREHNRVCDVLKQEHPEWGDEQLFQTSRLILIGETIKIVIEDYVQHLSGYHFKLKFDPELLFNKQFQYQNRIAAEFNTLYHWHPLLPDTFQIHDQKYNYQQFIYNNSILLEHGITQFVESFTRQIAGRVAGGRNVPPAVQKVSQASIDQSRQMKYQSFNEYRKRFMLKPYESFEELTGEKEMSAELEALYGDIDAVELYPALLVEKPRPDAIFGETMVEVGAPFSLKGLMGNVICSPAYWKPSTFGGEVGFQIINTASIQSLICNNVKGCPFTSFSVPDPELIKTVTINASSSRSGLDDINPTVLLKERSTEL

Monocyte [5] = experiment: Antiinflammatory activity in human monocytes assessed as inhibition of LPS-induced COX1 expression at 100 uM after 24 hrs using rabbit polyclonal antibody IgG by Western blot analysis; assay type: functional, cell-based
Procedure, shortened: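 Isolated human monocytes (3 × 10⁶ cells/ml) incubated with LPS, vehicle or test agent; lysates immunoblotted with a specific anti-COX-1 antibody to assess COX-1-like immunoreactivity.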

Monocyte [6] = experiment: Antiinflammatory activity in human monocytes assessed as inhibition of LPS-induced COX2 expression at 100 uM after 20 hrs using rabbit polyclonal antibody IgG by Western blot analysis; assay type: functional, cell-based; procedure, shortened: as §1
Monocyte [7] = experiment: Antiinflammatory activity in human monocytes assessed as inhibition of LPS-induced COX2 expression at 100 uM after 20 hrs using rabbit polyclonal antibody IgG by SDS-PAGE analysis; assay type: functional, cell-based; procedure, shortened: as §1
Monocyte [8] = experiment: Antiinflammatory activity in human monocytes assessed as inhibition of LPS-induced COX2 expression after 20 hrs using rabbit polyclonal antibody IgG by Western blot analysis; assay type: functional, cell-based; procedure, shortened: as §1
[9] = Antiinflammatory activity in human monocytes assessed as inhibition of LPS-induced COX2 expression at 25 uM after 20 hrs using rabbit polyclonal antibody IgG by Western blot analysis; assay type: functional; settings: Monocyte; procedure, shortened: as §1
[10] = target: T4, Prostaglandin G/H synthase 1 (Ovis aries, UniProt P05979); experiment: as §2
T4 sequence (P05979 whole entry): T2 sequence (whole entry)

Monocyte [11] = experiment: Antiinflammatory activity in human monocytes assessed as inhibition of LPS-induced COX2 expression at 5 uM after 20 hrs using rabbit polyclonal antibody IgG by SDS-PAGE analysis; assay type: functional, cell-based; procedure, shortened: as §1
[12] = Antiinflammatory activity in human monocytes assessed as inhibition of LPS-induced COX2 expression at 10 uM after 20 hrs using rabbit polyclonal antibody IgG by Western blot analysis; assay type: functional; settings: Monocyte; procedure, shortened: as §1

inhibition [2] | inhibition [3] | SMILES | inhibition (Monocyte [5]) | inhibition (Monocyte [6]) | other results
inactive | inactive | COc1cc(/C=C/C(=O)O)ccc1OCC=C(C)C [BOROPINIC ACID] | – | – | Activity [1]: 1.78 ng/µg
inactive | inactive | CC(C)=CCC/C(C)=C/COc1ccc(/C=C/C(=O)O)cc1Cl | inactive | inactive | –
inactive | inactive | CC(C)=CCC/C(C)=C/COc1ccc(/C=C/C(=O)O)cc1C | inactive | inactive | –
97.5% | – | COc1cc(/C=C/C(=O)O)ccc1OC/C=C(\C)CCC=C(C)C | – | – | inhibition (Monocyte [7]): Active; inhibition (Monocyte [8]): Dose-dependent effect; pIC50 [10]: 4.27; inhibition at 10 µM [12]: 20%

Continued, molecule first:

SMILES | inhibition [2] | inhibition [3] | inhibition (Monocyte [5]) | inhibition (Monocyte [6]) | other results
CC(C)=CCC/C(C)=C/COc1ccc(/C=C/C(=O)O)cc1 | inactive | inactive | – | – | Activity [1]: 1.7 ng/µg
COC(=O)/C=C/c1ccc(OC/C=C(\C)CCC=C(C)C)c(OC)c1 | – | – | – | – | inhibition (INH) (HL-60): 35%; inhibition (Raji): 81%; inhibition [4]: 50%
CC(C)=CCOc1ccc(/C=C/C(=O)O)cc1Cl | inactive | inactive | inactive | inactive | –
CC(C)=CCOc1ccc(/C=C/C(=O)O)cc1 | 74% | – | – | – | inhibition (Monocyte [7]): Active; inhibition (Monocyte [8]): Dose-dependent effect; inhibition at 25 µM [9]: 13%; pIC50 [10]: 4.45
CC(C)=CCOc1ccc(/C=C/C(=O)O)cc1C | inactive | inactive | inactive | inactive | –
CCOC(=O)/C=C/c1ccc(OC/C=C(\C)CCC=C(C)C)c(OC)c1 | – | – | – | – | inhibition (INH) (HL-60): 45%; inhibition (Raji): 78%
C[C@@H]1C[C@H]2[C@@H]3CCC4=CC(=O)C=C[C@]4(C)[C@@]3(F)[C@@H](O)C[C@]2(C)[C@@]1(O)C(=O)CO | – | – | – | – | inhibition (Monocyte [11]): Active
